This is an account of results in ChEMBL document CHEMBL4339243, “Molecular Networking Reveals the Chemical Diversity of Selaginellin Derivatives, Natural Phosphodiesterase-4 Inhibitors from Selaginella tamariscina” (J Nat Prod, 2019).

T1 sequence (Q08499 whole entry): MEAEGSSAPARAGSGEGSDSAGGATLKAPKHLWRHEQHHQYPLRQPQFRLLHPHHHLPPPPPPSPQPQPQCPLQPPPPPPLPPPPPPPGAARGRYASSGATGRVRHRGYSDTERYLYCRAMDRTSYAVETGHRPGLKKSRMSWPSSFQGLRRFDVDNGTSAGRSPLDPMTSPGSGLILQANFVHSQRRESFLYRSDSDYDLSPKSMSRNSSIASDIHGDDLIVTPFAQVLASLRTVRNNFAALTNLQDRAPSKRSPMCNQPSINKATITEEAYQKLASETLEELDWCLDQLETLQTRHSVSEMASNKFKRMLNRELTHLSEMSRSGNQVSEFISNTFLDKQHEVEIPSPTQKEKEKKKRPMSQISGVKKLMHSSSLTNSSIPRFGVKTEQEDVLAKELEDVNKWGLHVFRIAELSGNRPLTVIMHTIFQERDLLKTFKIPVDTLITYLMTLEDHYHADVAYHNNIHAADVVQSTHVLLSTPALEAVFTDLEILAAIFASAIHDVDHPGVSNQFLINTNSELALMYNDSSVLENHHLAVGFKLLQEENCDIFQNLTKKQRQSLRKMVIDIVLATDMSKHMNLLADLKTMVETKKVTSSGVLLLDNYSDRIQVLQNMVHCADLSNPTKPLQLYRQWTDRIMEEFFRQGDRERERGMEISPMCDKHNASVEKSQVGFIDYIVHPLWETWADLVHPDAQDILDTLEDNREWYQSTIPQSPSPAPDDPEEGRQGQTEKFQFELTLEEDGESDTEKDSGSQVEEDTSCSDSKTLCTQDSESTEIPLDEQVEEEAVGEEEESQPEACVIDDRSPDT

In one assay the target is T1, 3',5'-cyclic-AMP phosphodiesterase 4D (Homo sapiens, UniProt Q08499). Description: Inhibition of PDE4D2 (unknown origin) by preincubated for 30 mins before substrate addition and measured after 60 mins by IMAP TR-FRET phosphodiesterase evaluation assay. The method, boiled down:
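Purchased PDE4D2 at 5.0 pg/μL in IMAP buffer (10 mM Tris pH 7.2, 10 mM MgCl2, 0.05% NaN3, 1 mM DTT, 0.1% phosphate-free BSA). Compound or vehicle preincubated 30 min at RT, then FAM-cAMP added (200 nM final), 60 min at RT. Stopped with IMAP Tb binding reagent, 60 min at RT, fluorescence read. IC50 by four-parameter nonlinear fit, three independent replicates.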
In turn, `COCc1cc(O)c2c(c1C#Cc1ccc(O)cc1)C(c1ccc(O)cc1)(c1ccc(O)cc1)c1cc(O)ccc1-2` registered an IC50 of 29.5 µM.

Compound `COCc1ccc2c(c1C#Cc1ccc(O)cc1)[C@](c1ccc(O)cc1)(c1ccc(OC)cc1)c1cc(O)ccc1-2` registered an IC50 of 33.8 µM. For `COCc1ccc2c(c1C#Cc1ccc(O)cc1)C(c1ccc(OC)cc1)(c1ccc(OC)cc1)c1cc(O)ccc1-2`, the IC50 was 2.8 µM.

`COCc1ccc2c(c1C#Cc1ccc(O)cc1)C(c1ccc(O)cc1)(c1ccc(O)cc1)c1cc(O)ccc1-2` displayed an IC50 of 23.2 µM. Still for that read-out and setting: the figure for `COc1ccc(C2(c3ccc(OC)cc3)c3cc(O)ccc3-c3ccc(CO)c(C#Cc4ccc(O)cc4)c32)cc1` is 5.4 µM; for `COc1ccc(-c2c3ccc(OC)cc3c3c4c(ccc(-c5ccc(O)cc5)c24)[C@@H](c2ccc(O)cc2)OC3=O)cc1` it is above 30 µM; for `COc1ccc([C@@]2(c3ccc(O)cc3)c3cc(O)ccc3-c3ccc(C)c(C#Cc4ccc(O)cc4)c32)cc1` it is 19.5 µM. Same read-out and setting: the figure for `COc1ccc(-c2c3ccc(OC)cc3c3c4c(ccc(-c5ccc(O)cc5)c24)C(=O)O[C@H]3c2ccc(O)cc2)cc1` is 13.7 µM; for `COc1ccc([C@@]2(c3ccc(O)cc3)c3cc(O)ccc3-c3ccc(CO)c(C#Cc4ccc(O)cc4)c32)cc1` it is 32.1 µM.

Consider `COc1ccc(C2(c3ccc(OC)cc3)c3cc(O)ccc3-c3ccc(C)c(C#Cc4ccc(O)cc4)c32)cc1`, for which it took 24.6 µM to reach half-maximal inhibition (IC50).

Another assay has as its target T1, 3',5'-cyclic-AMP phosphodiesterase 4D. Description: Inhibition of human PDE4D2 catalytic domain (86 to 413 residues) expressed in Escherichia coli strain BL21 using [3H]cAMP as substrate after 15 mins by liquid scintillation counter analysis.
On to `COc1ccc(C2(c3ccc(OC)cc3)c3cc(O)ccc3-c3cccc(C#Cc4ccc(O)cc4)c32)cc1`, for which the 50% inhibitory concentration (IC50) worked out at 0.09 µM. Same read-out and setting: the figure for `OCc1ccc2c(c1C#Cc1ccc(O)cc1)C(c1ccc(O)cc1)(c1ccc(O)cc1)c1cc(O)ccc1-2` is 0.2 µM; for `COc1ccc(C2(c3ccc(OC)cc3)c3cc(O)ccc3-c3ccc(C=O)c(C#Cc4ccc(O)cc4)c32)cc1` it is 0.01 µM; for `O=C1C=CC(=C(c2ccc(O)cc2)c2c(-c3ccc(O)cc3)ccc(CO)c2C#Cc2ccc(O)cc2)C=C1` it is 1 µM. Same read-out and setting: under `Oc1ccc(C#Cc2ccc(O)c3c2C(c2ccc(O)cc2)(c2ccc(O)cc2)c2cc(O)ccc2-3)cc1` stands 1.2 µM.
